The values that follow come from paper PMC4919611 (EBioMedicine, 2016).

For test [1], the target named is T1, CBFβ-RUNX1 Runt domain binding (Homo sapiens, UniProt Q13951).
T1 sequence (Q13951 1-141): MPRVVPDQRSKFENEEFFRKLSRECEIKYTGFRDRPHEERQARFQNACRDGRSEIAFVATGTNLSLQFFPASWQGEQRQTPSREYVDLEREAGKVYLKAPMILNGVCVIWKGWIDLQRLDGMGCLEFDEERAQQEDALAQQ
The experiment in a line: FRET assay of CBFβ. Conditions: inhibition of CBFβ-Runt domain binding. A digest of the protocol:
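FRET binding assay using 100 nM Cerulean-Runt domain and 100 nM Venus-CBFβ across a test compound concentration series. Read-out was the emission ratio at 525/474 nm. Run in duplicate.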

For test [2], the system named is panel of 11 leukemia cell lines. Nature of the test: Viability of a panel of 11 leukemia cell lines. The class given is cell-based. Particulars: 48 h treatment, 11 cell lines. A digest of the protocol: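 Eleven leukemia lines grown in IMDM with 10% FBS. Plated at 5 × 10^5 cells/ml and treated 48 h with test compound at several doses or DMSO. DAPI-stained; at least 2 × 10^4 events acquired by flow cytometry. Viability taken as percent DAPI-negative cells relative to control.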

A further test deals with T2, CBFβ (Homo sapiens, UniProt Q13951).
T2 sequence (Q13951 1-141): T1 sequence (Q13951 1-141)
The experiment in a line: NMR detection of interaction with CBFβ. The test is classed as binding. A digest of the protocol: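 CBFβ (1-141) in 50 mM KPi pH 7.5, 0.1 mM EDTA, 1 mM DTT, 5% DMSO, 5% D2O. HSQC: 150 μM protein titrated with 600 μM test compound at 800 MHz; 15N/13C shift perturbations taken with versus without compound. STD: 200 μM CBFβ, 2 mM compound, 600 MHz, 25 °C, saturation 500–2000 ms, on-resonance 0.4 ppm, off-resonance 30 ppm.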

A further test addresses RUNX1 Runt domain (Homo sapiens, UniProt Q01196). The experiment in a line: NMR detection of interaction with RUNX1 Runt domain. The test is classed as binding.
The test system of test [3] is CBFβ-Runt domain interaction. Conditions: ref Cunningham et al., 2012; cited from earlier work.
The test system of the next test is CBFβ-RUNX1 binding. Conditions: ref Cunningham et al., 2012; cited from earlier work.

Chain of RUNX1 Runt domain (Q01196 50-178 limits assumed): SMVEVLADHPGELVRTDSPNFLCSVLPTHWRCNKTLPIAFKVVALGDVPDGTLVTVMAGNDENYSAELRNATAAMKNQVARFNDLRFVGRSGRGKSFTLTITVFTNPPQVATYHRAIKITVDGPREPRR

In the case of `c1ccc(-c2nc3ccccc3[nH]2)nc1` [AI-4-88], the “activity in the FRET assay (in words)” value in test [1] is on record as “complete loss of activity”. Besides, the “growth inhibition / activity against leukemia cell lines (in words)” value in test [2] is reported as “did not observe any activity”.

Turning to `O=C1CN=C(c2ccc[nH]2)c2cc(Cl)ccc2N1` [Ro5-3335], in test [1], the “activity in the FRET assay (in words)” value is reported as “no effect”. Also, the “interaction with CBFβ by NMR” value at CBFβ is “could not detect any interaction”. Also, the “interaction with RUNX1 Runt domain by NMR” value at RUNX1 Runt domain was “could not detect any interaction”. Further, the “effect in the alpha screen assay” value in test [3] is on record as “does not show significant effects”. For the same compound, the “effect on CBFβ-RUNX1 binding in cells” value in the test with CBFβ-RUNX1 binding is on record as “does not show an effect”.
